Assay results published in ChEMBL document CHEMBL3259701, “Siderophore receptor-mediated uptake of lactivicin analogues in gram-negative bacteria” (J Med Chem, 2014).
Converted amounts (≈) assume the structure as drawn.

How the values were obtained:
[1] = test system: Escherichia coli; test: Antibacterial activity against Escherichia coli DH5alpha expressing beta-lactamase SHV-5 by CLSI broth microdilution method; assay type: functional; conditions: DH5[alpha]
[2] = test system: Escherichia coli; test: Antibacterial activity against Escherichia coli DH5alpha expressing beta-lactamase CTX-M-15 by CLSI broth microdilution method; assay type: functional; conditions: DH5[alpha]
[3] = test system: Escherichia coli; test: Antibacterial activity against Escherichia coli DH5alpha expressing beta-lactamase NDM-1 by CLSI broth microdilution method; assay type: functional; conditions: DH5[alpha]
[4] = test system: Escherichia coli; test: Antibacterial activity against Escherichia coli DH5alpha by CLSI broth microdilution method; assay type: functional; conditions: DH5[alpha]
[5] = test system: Escherichia coli; test: Antibacterial activity against Escherichia coli DH5alpha expressing beta-lactamase KPC-3 by CLSI broth microdilution method; assay type: functional; conditions: DH5[alpha]
[6] = test system: Escherichia coli; test: Antibacterial activity against Escherichia coli DH5alpha expressing beta-lactamase OXA-58 by CLSI broth microdilution method; assay type: functional; conditions: DH5[alpha]
[7] = test system: Escherichia coli; test: Antibacterial activity against Escherichia coli DH5alpha expressing beta-lactamase OXA-24/40 by CLSI broth microdilution method; assay type: functional; conditions: DH5[alpha]
[8] = test system: Escherichia coli; test: Antibacterial activity against Escherichia coli DH5alpha expressing beta-lactamase TEM-1 by CLSI broth microdilution method; assay type: functional; conditions: DH5[alpha]
[9] = test system: Escherichia coli; test: Antibacterial activity against Escherichia coli DH5alpha harboring pUCP26 empty vector by CLSI broth microdilution method; assay type: functional; conditions: DH5[alpha]
[10] = test system: Escherichia coli; test: Antibacterial activity against Escherichia coli DH5alpha expressing beta-lactamase SHV-12 by CLSI broth microdilution method; assay type: functional; conditions: DH5[alpha]
[11] = test system: Escherichia coli; test: Antibacterial activity against Escherichia coli DH5alpha expressing beta-lactamase TEM-24 by CLSI broth microdilution method; assay type: functional; conditions: DH5[alpha]
[12] = test system: Escherichia coli; test: Antibacterial activity against Escherichia coli DH5alpha expressing beta-lactamase VIM-2 by CLSI broth microdilution method; assay type: functional; conditions: DH5[alpha]
[13] = Displacement of fluorescent Bocillin FL from Pseudomonas aeruginosa PBP1b
[14] = test system: Escherichia coli; test: Ratio of MIC for Escherichia coli DH5alpha expressing beta-lactamase OXA-24/40 to MIC for Escherichia coli DH5alpha harboring pUCP26 empty vector; assay type: functional, DH5[alpha]
Method in brief: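 Isogenic E. coli panel in which each strain was engineered to express a single common β-lactamase. MIC for the OXA-24/40 strain was divided by the MIC for the empty-vector control strain. MICs were obtained by CLSI broth microdilution.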

[15] = test system: Pseudomonas aeruginosa; test: Antibacterial activity against Pseudomonas aeruginosa PAO1 by CLSI broth microdilution method; assay type: functional
[16] = test system: Acinetobacter baumannii; test: Antibacterial activity against Acinetobacter baumannii AB-3167 by CLSI broth microdilution method; assay type: functional
[17] = Displacement of fluorescent Bocillin FL from Pseudomonas aeruginosa PBP2
[18] = biological target: Penicillin-binding protein 1A (Pseudomonas aeruginosa PAO1, UniProt Q07806); test: Displacement of fluorescent Bocillin FL from N-terminal His tagged Pseudomonas aeruginosa PAO1 PBP1a (residues 36 to 822) expressed in Escherichia coli BL21 (Gold cells)
[19] = Displacement of fluorescent Bocillin FL from Pseudomonas aeruginosa PBP3
[20] = test system: Pseudomonas aeruginosa; test: Antibacterial activity against Pseudomonas aeruginosa 1091-05 by CLSI broth microdilution method; assay type: functional
[21] = test system: Klebsiella pneumoniae; test: Antibacterial activity against Klebsiella pneumoniae KP-3700 by CLSI broth microdilution method; assay type: functional
[22] = test system: Escherichia coli; test: Antibacterial activity against Escherichia coli EC-28 by CLSI broth microdilution method; assay type: functional

Sequence of Penicillin-binding protein 1A (Q07806 whole entry, the tested form may be a part): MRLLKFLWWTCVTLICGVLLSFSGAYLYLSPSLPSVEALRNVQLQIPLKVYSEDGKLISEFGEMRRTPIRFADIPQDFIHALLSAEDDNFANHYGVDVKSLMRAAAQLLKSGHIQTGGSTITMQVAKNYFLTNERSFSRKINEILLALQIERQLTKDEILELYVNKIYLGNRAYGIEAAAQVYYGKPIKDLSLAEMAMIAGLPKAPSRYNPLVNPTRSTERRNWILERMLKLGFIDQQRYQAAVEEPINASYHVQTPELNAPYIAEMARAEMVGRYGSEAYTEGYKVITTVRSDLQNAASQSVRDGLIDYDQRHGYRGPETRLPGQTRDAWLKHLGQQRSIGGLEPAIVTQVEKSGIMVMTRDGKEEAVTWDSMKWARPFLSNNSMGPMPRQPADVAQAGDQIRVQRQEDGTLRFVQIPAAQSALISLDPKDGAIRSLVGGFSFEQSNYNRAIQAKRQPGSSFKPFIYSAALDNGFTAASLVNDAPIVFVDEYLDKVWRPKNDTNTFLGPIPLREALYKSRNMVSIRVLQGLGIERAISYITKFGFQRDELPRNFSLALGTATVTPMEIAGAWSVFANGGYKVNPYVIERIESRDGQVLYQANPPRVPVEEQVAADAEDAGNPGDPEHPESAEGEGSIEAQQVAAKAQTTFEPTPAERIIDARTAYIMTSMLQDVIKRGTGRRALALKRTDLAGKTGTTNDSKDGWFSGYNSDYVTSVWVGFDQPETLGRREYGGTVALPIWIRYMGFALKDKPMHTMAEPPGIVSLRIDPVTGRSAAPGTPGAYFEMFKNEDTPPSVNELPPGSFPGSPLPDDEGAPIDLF

| IC50 [13] [nM] | MIC [15] [µg/mL] | MIC [16] [µg/mL] | IC50 [17] [nM] | IC50 [18] [nM] | MIC [20] [µg/mL] | MIC [21] [µg/mL] | MIC [22] [µg/mL] | Structure (SMILES) | MIC [1] [µg/mL] | MIC [2] [µg/mL] | MIC [3] [µg/mL] | MIC [4] [µg/mL] | MIC [5] [µg/mL] | MIC [6] [µg/mL] | MIC [7] [µg/mL] | MIC [8] [µg/mL] | MIC [10] [µg/mL] | MIC [11] [µg/mL] | MIC [12] [µg/mL] | IC50 [19] [nM] | further results |
| --- | --- | --- | --- | --- | --- | --- | --- | --- | --- | --- | --- | --- | --- | --- | --- | --- | --- | --- | --- | --- | --- |
|  |  |  |  |  |  |  |  | CC1(C)[C@H](NC(=O)/C(=N\OCc2cc(=O)c(O)cn2O)c2csc(N)n2)C(=O)N1OS(=O)(=O)O | > 64 | 1 (≈ 1.93 µM) | 0.06 (≈ 0.116 µM) | 0.125 (≈ 0.241 µM) | 0.125 (≈ 0.241 µM) | 0.125 (≈ 0.241 µM) | 0.125 (≈ 0.241 µM) | 0.03 (≈ 0.0579 µM) | > 64 | > 64 | 0.03 (≈ 0.0579 µM) |  | MIC [9]: 0.125 µg/mL (≈ 0.241 µM) |
| 2440 | > 64 | > 64 | 47100 | 110 | > 64 | > 64 | > 64 | CC(C)(O/N=C(\C(=O)N[C@H]1CON(C2(C(=O)O)C[C@@H](NC(=O)OCc3ccccc3)C(=O)O2)C1=O)c1csc(N)n1)C(=O)O (some centres undefined) |  |  |  |  |  |  |  |  |  |  |  |  |  |
| 1740 | > 64 | > 64 | 33300 | 65 | > 64 | > 64 | > 64 | CC(C)(O/N=C(\C(=O)N[C@H]1CON(C2(C(=O)O)C[C@H](NC(=O)OCc3ccccc3)C(=O)O2)C1=O)c1csc(N)n1)C(=O)O (some centres undefined) |  |  |  |  |  |  |  |  |  |  |  |  |  |
| 820 | 16 (≈ 24.5 µM) | 0.5 (≈ 0.765 µM) | 6410 | 46 | 2 (≈ 3.06 µM) | 16 (≈ 24.5 µM) | 1 (≈ 1.53 µM) | CC(C)(O/N=C(\C(=O)N[C@H]1CON(C2(C(=O)O)C[C@@H](NC(=O)c3cc(=O)c(O)cn3O)C(=O)O2)C1=O)c1csc(N)n1)C(=O)O (some centres undefined) |  |  |  |  |  |  |  |  |  |  |  | 65 |  |
| 820 | 2 (≈ 3.06 µM) | 0.5 (≈ 0.765 µM) | 3700 | 46 | 64 (≈ 97.9 µM) | 8 (≈ 12.2 µM) | 1 (≈ 1.53 µM) | CC(C)(O/N=C(\C(=O)N[C@H]1CON(C2(C(=O)O)C[C@H](NC(=O)c3cc(=O)c(O)cn3O)C(=O)O2)C1=O)c1csc(N)n1)C(=O)O (some centres undefined) |  |  |  |  |  |  |  |  |  |  |  | 92 |  |
|  |  |  |  |  |  |  |  | CC[C@H](O)Cn1c(-c2cc(=O)c(O)c[nH]2)nn(S(=O)(=O)[N-]C(=O)N2C[C@H](NC(=O)/C(=N\OC(C)(C)C(=O)[O-])c3csc(N)n3)C2=O)c1=O.[Na+].[Na+] | 0.5 | 0.25 | 0.03 | 0.125 | 0.06 | 0.125 | 0.25 | 0.03 | 0.25 | 0.125 | 0.015 |  | MIC [9]: 0.125 µg/mL |
|  |  |  |  |  |  |  |  | CC1(C)S[C@@H]2[C@H](NC(=O)[C@H](N)c3ccccc3)C(=O)N2[C@H]1C(=O)O [AMPICILLIN] | > 64 | > 64 | > 64 |  | 64 (≈ 183 µM) | > 64 | 32 (≈ 91.6 µM) | > 64 | > 64 | > 64 | > 64 |  |  |

| Structure (SMILES) | IC50 [13] [nM] | MIC [15] [µg/mL] | MIC [16] [µg/mL] | IC50 [17] [nM] | IC50 [18] [nM] | MIC [20] [µg/mL] | MIC [21] [µg/mL] | MIC [22] [µg/mL] | MIC [1] [µg/mL] | MIC [2] [µg/mL] | MIC [3] [µg/mL] | MIC [4] [µg/mL] | MIC [5] [µg/mL] | MIC [6] [µg/mL] | MIC [7] [µg/mL] | MIC [8] [µg/mL] | MIC [10] [µg/mL] | MIC [11] [µg/mL] | MIC [12] [µg/mL] | IC50 [19] [nM] | further results |
| --- | --- | --- | --- | --- | --- | --- | --- | --- | --- | --- | --- | --- | --- | --- | --- | --- | --- | --- | --- | --- | --- |
| CC(C)(O/N=C(\C(=O)N[C@H]1CON(C2(C(=O)O)CCC(=O)O2)C1=O)c1csc(N)n1)C(=O)O (some centres undefined) | 1230 | 32 (≈ 65.9 µM) | 32 (≈ 65.9 µM) | 33300 | 46 | 32 (≈ 65.9 µM) | 4 (≈ 8.24 µM) |  | 0.5 (≈ 1.03 µM) | 0.5 (≈ 1.03 µM) | 0.5 (≈ 1.03 µM) | 0.25 (≈ 0.515 µM) | 0.5 (≈ 1.03 µM) | 0.25 (≈ 0.515 µM) | 1 (≈ 2.06 µM) | 0.25 (≈ 0.515 µM) | 0.25 (≈ 0.515 µM) | 0.5 (≈ 1.03 µM) | 0.25 (≈ 0.515 µM) | 92 | Ratio [14]: 4; MIC [9]: 0.25 µg/mL (≈ 0.515 µM) |
| Nc1nc(/C(=N/OCc2cc(=O)c(O)cn2O)C(=O)N[C@H]2CON(C3(C(=O)O)CCC(=O)O3)C2=O)cs1 (some centres undefined) | 2460 | 8 (≈ 14.9 µM) | 0.5 (≈ 0.929 µM) | 22200 | 46 | 4 (≈ 7.43 µM) | 32 (≈ 59.4 µM) | 2 (≈ 3.71 µM) | 32 (≈ 59.4 µM) | 4 (≈ 7.43 µM) | 1 (≈ 1.86 µM) | 1 (≈ 1.86 µM) | 1 (≈ 1.86 µM) | 1 (≈ 1.86 µM) | 1 (≈ 1.86 µM) | 1 (≈ 1.86 µM) | 16 (≈ 29.7 µM) | 4 (≈ 7.43 µM) | 0.5 (≈ 0.929 µM) | 140 | MIC [9]: 0.5 µg/mL (≈ 0.929 µM) |
| C[C@H]1[C@H](NC(=O)/C(=N\OC(C)(C)C(=O)O)c2csc(N)n2)C(=O)N1S(=O)(=O)O [AZTREONAM] | 2870 |  |  | > 300000 | 3340 |  |  |  |  |  |  |  |  |  |  |  |  |  |  | 8 |  |
